Source: ChEMBL document CHEMBL1122543, “A substituent constant analysis of the interaction of substituted naphthalene monoimides with DNA” (J Med Chem, 1984)

Legend:
Nucleic Acid [1] = assay: Relative binding affinity for calf thymus DNA in MES 10 at 25 degrees C (Spectrophotometric data); format: nucleic-acid assay; settings: Bos taurus
In short: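 Spectrophotometric titration of ~1 × 10^-3 M compound stock into calf thymus DNA in MES 10 buffer at 25 °C. Each point averages 100 absorbance readings. Absorbances converted to ν (mol bound per mol base pairs) and free ligand using free and bound extinction coefficients. K and site size n come from a nonlinear least-squares fit of the Scatchard plot to the site exclusion model, in base-pair molarity.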

Nucleic Acid [2] = assay: Thermal melting point of calf thymus DNA complexed with monoimide in MES 00 buffer (Spectrophotometric data); format: functional; settings: Bos taurus

K (Nucleic Acid [1]) | SMILES | Tm (Nucleic Acid [2]) [°C]
0.0234 | CN(C)CCCN1C(=O)c2cccc3cc([N+](=O)[O-])cc(c23)C1=O | 77.6
0.0112 | CN(C)CCCN1C(=O)c2cccc3cc(N)cc(c23)C1=O | 70.6
0.0162 | CN(C)CCCN1C(=O)c2cccc3c(N)ccc(c23)C1=O | 70.6
0.0083 | CN(C)CCCN1C(=O)c2cccc3c([N+](=O)[O-])ccc(c23)C1=O | 71.7
0.0089 | CN(C)CCCN1C(=O)c2cccc3cccc(c23)C1=O | 71.9
